Data set [1] is described as follows: Inhibition of full-length wild-type HCV NS3 protease. The arrangement: species or system Hepacivirus hominis. Put shortly: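 Ki was determined in vitro with full-length NS3 protease (genotype 1a construct, expressed and purified by earlier methods) and the central part of NS4A as cofactor.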
A short description of data set [2]: Half life in human liver microsomes at 1 uM by LC-MS/MS analysis. Format: ADME. Put shortly: (§1)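 Compounds were incubated with pooled human liver microsomes (0.5 mg/mL) over 0–40 min. In vitro t1/2 and intrinsic clearance (Clint, μL/min/mg) were calculated with previously published models.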
In general terms: Microsomes from liver hold many membrane-bound enzymes, among them those of drug oxidation.

Data set [3] is described as follows: Intrinsic clearance in human liver microsomes at 1 uM up to 40 mins by LC-MS/MS analysis in presence of NADPH. Format: ADME. The conditions noted are these: read-out: […]. Put shortly:
as §1

Data set [4] in a line: Apparent permeability from apical to basolateral side in human Caco2 cells at 10 uM by LC-MS analysis. Format: ADME, cell-based. As to conditions: Caco-2. Put shortly: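 Apparent permeability coefficients (Papp) were derived from transport rates across Caco-2 cell monolayers. The assay used a modified, more physiological medium because the compounds adsorbed strongly to plasticware.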

A short description of data set [5]: Solubility of the compound in phosphate buffered saline at pH 7.4 after 1 hr by LC-MS/MS analysis. It counts as physicochemical. In a few lines:
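Solubility was measured in phosphate-buffered saline at pH 7.4 with a final DMSO concentration of 1%.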

Data set [6] concerns the target NS3 protease (Hepacivirus C, UniProt C1KIQ2, D168V). As to the kind of experiment: Inhibition of full-length HCV NS3 protease D168V mutant. The arrangement: species or system Hepacivirus hominis. Put shortly: (§2)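 Ki determined in vitro against full-length NS3 protease variants carrying A156T, D168V or R155K substitutions, with the central part of NS4A as cofactor. Enzymes were expressed and purified by previously published methods. The R155K variant (genotype 1a) had the Arg→Lys change introduced at position 155 by PCR.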

Data set [7] deals with NS3 protease (Hepatitis C virus subtype 1b, UniProt Q0ZMF1, A156T). Put plainly: Inhibition of full-length HCV NS3 protease A156T mutant. Also noted: species or system Hepacivirus hominis. Put shortly:
as §2

Values after ≈ are worked out from the molar mass of the structure shown. Bounds are passed on as bounds.

As to `Cc1c(Cl)nc(NC(=O)OC(C)(C)C)c(=O)n1C(C(=O)Nc1ccccc1C(=O)NS(=O)(=O)c1ccc(C(F)(F)F)cc1)c1ccccc1` (configuration not stated), the Ki in data set [1] stood at 3800 nM.

With `CC(C)(C)NC(=O)Nc1nc(Cl)c(-c2ccc(Br)cc2)n(CC(=O)Nc2ccccc2C(=O)NS(=O)(=O)c2ccc(C(F)(F)F)cc2)c1=O`, the affinity in data set [1], expressed as Ki, was 380 nM.

`CC(C)(C)NC(=O)Nc1nc(Cl)c(-c2cccc(Br)c2)n(CC(=O)Nc2ccccc2C(=O)NS(=O)(=O)c2ccc(C(F)(F)F)cc2)c1=O` gave a Ki in data set [1] of 600 nM.

Compound `CC(C)(C)NC(=O)Nc1nc(Cl)c(-c2ccccc2Br)n(CC(=O)Nc2ccccc2C(=O)NS(=O)(=O)c2ccc(C(F)(F)F)cc2)c1=O` yielded an inhibition constant (Ki) in data set [1] of 400 nM.

`CC(C)(C)NC(=O)Nc1nc(Cl)c(Cc2ccc(Br)cc2)n(CC(=O)Nc2ccccc2C(=O)NS(=O)(=O)c2ccc(C(F)(F)F)cc2)c1=O` gave an inhibition constant (Ki) in data set [1] of 440 nM.

In data set [1], `CC(C)(C)NC(=O)Nc1nc(Cl)c(Cc2cccc(Br)c2)n(CC(=O)Nc2ccccc2C(=O)NS(=O)(=O)c2ccc(C(F)(F)F)cc2)c1=O` registered an inhibition constant Ki of 290 nM.

As for `CC(C)(C)NC(=O)Nc1nc(Cl)c(Cc2ccccc2Br)n(CC(=O)Nc2ccccc2C(=O)NS(=O)(=O)c2ccc(C(F)(F)F)cc2)c1=O`, the inhibition constant Ki in data set [1] was 250 nM.

Compound `CC(C)(C)NC(=O)Nc1nc(Cl)c(-c2ccc(-c3cccnc3)cc2)n(CC(=O)Nc2ccccc2C(=O)NS(=O)(=O)c2ccc(C(F)(F)F)cc2)c1=O` registered a half-life at 1 µM in data set [2] of 82 min. Further, the microsomal CLint at 1 µM in data set [3] turned out to be 17 µL/min/mg. In data set [4], the Papp A→B at 10 µM turned out to be 7 ×10⁻⁶ cm/s. For the same compound, the solubility at 1 h in data set [5] is 53 µM (≈ 41.5 µg/mL). The figures for the inhibition constant Ki (on NS3 protease [6]; on NS3 protease [7]; in data set [1]) were 1520 nM, 740 nM and 440 nM, respectively.

The compound `CC(C)(C)NC(=O)Nc1nc(Cl)c(-c2cccc(-c3cccnc3)c2)n(CC(=O)Nc2ccccc2C(=O)NS(=O)(=O)c2ccc(C(F)(F)F)cc2)c1=O` registered a Ki in data set [1] of 390 nM.

In data set [1], `CC(C)(C)NC(=O)Nc1nc(Cl)c(-c2ccccc2-c2cccnc2)n(CC(=O)Nc2ccccc2C(=O)NS(=O)(=O)c2ccc(C(F)(F)F)cc2)c1=O` returned a Ki of 2100 nM.

In data set [1], `CC(C)(C)NC(=O)Nc1nc(Cl)c(Cc2ccc(-c3cccnc3)cc2)n(CC(=O)Nc2ccccc2C(=O)NS(=O)(=O)c2ccc(C(F)(F)F)cc2)c1=O` displayed a Ki of 540 nM.

On to `CC(C)(C)NC(=O)Nc1nc(Cl)c(Cc2cccc(-c3cccnc3)c2)n(CC(=O)Nc2ccccc2C(=O)NS(=O)(=O)c2ccc(C(F)(F)F)cc2)c1=O`, for which affinity in data set [1] was put at a Ki of 810 nM.

`CC(C)(C)NC(=O)Nc1nc(Cl)c(Cc2ccccc2-c2cccnc2)n(CC(=O)Nc2ccccc2C(=O)NS(=O)(=O)c2ccc(C(F)(F)F)cc2)c1=O` registered an inhibition constant (Ki) in data set [1] of 1100 nM.

`CC(C)(C)NC(=O)Nc1nc(Cl)c(Cc2ccccc2)n(C(C(=O)Nc2ccccc2C(=O)NS(=O)(=O)c2ccc(C(F)(F)F)cc2)c2ccccc2)c1=O` (configuration not stated) displayed an inhibition constant Ki in data set [1] of 700 nM.

For the compound `CC(C)(C)NC(=O)Nc1nc(Cl)cn(CC(=O)Nc2ccccc2C(=O)NS(=O)(=O)c2ccc(C(F)(F)F)cc2)c1=O`, the Ki in data set [1] was 1900 nM.

Compound `CC(C)(C)NC(=O)Nc1nc(Cl)c(CCc2ccccc2)n(CC(=O)Nc2ccccc2C(=O)NS(=O)(=O)c2ccc(C(F)(F)F)cc2)c1=O` came in with a half-life at 1 µM in data set [2] above 100 min. In data set [3], the microsomal CLint at 1 µM was below 13 µL/min/mg. The Papp A→B at 10 µM in data set [4] is 0.3 ×10⁻⁶ cm/s. The same compound showed a solubility at 1 h in data set [5] of 23 µM (≈ 16.9 µg/mL). The compound also showed a Ki in data set [1] of 120 nM.

As to `CC(C)(C)NC(=O)Nc1nc(Cl)c(CCCc2ccccc2)n(CC(=O)Nc2ccccc2C(=O)NS(=O)(=O)c2ccc(C(F)(F)F)cc2)c1=O`, in data set [1], the affinity, expressed as Ki, was 140 nM.

The compound `CC(C)(C)NC(=O)Nc1nc(Cl)c(COCc2ccccc2)n(CC(=O)Nc2ccccc2C(=O)NS(=O)(=O)c2ccc(C(F)(F)F)cc2)c1=O` had a half-life at 1 µM in data set [2] of 81 min. The microsomal CLint at 1 µM in data set [3] came out at 17 µL/min/mg. Further, the apparent permeability from apical to basolateral (Papp A→B) at 10 µM in data set [4] was 4 ×10⁻⁶ cm/s. In addition, in data set [5], the solubility at 1 h stood at 22 µM (≈ 16.5 µg/mL). Besides, in data set [1], the Ki was 560 nM.

As to `CC(C)(C)NC(=O)Nc1nc(Cl)c(Cc2ccc3ccccc3c2)n(CC(=O)Nc2ccccc2C(=O)NS(=O)(=O)c2ccc(C(F)(F)F)cc2)c1=O`, in data set [1], the Ki is 330 nM.

In turn, `CC(C)(C)NC(=O)Nc1nc(Cl)c(Cc2cccc3ccccc23)n(CC(=O)Nc2ccccc2C(=O)NS(=O)(=O)c2ccc(C(F)(F)F)cc2)c1=O` gave a Ki in data set [1] of 290 nM.

In turn, `CCCCCc1c(Cl)nc(NC(=O)NC(C)(C)C)c(=O)n1CC(=O)Nc1ccccc1C(=O)NS(=O)(=O)c1ccc(C(F)(F)F)cc1` returned a half-life at 1 µM in data set [2] of 42 min. Moreover, in data set [3], the microsomal CLint at 1 µM was 33 µL/min/mg. Moreover, the Papp A→B at 10 µM in data set [4] was found to be 0.04 ×10⁻⁶ cm/s. Also, the concentration in solution in data set [5] (solubility at 1 h) was 21 µM (≈ 14.7 µg/mL). The same compound had an inhibition constant Ki in data set [1] of 160 nM.

Take `CC(C)(C)NC(=O)Nc1nc(Cl)c(CCC2CCCCC2)n(CC(=O)Nc2ccccc2C(=O)NS(=O)(=O)c2ccc(C(F)(F)F)cc2)c1=O`: the half-life at 1 µM in data set [2] worked out at 27 min. The microsomal CLint at 1 µM in data set [3] came out at 52 µL/min/mg. The Papp A→B at 10 µM in data set [4] came to 0.12 ×10⁻⁶ cm/s. In data set [5], this compound displayed a solubility at 1 h of 31 µM (≈ 22.9 µg/mL). Besides, the figures for the inhibitory constant (Ki) (at NS3 protease [6]; at NS3 protease [7]; in data set [1]) were 320 nM, 170 nM and 110 nM, respectively.

Compound `Cc1c(Cl)nc(NC(=O)NC(C)(C)C)c(=O)n1C(C(=O)NC(CC1CCC1)C(=O)C(N)=O)c1ccccc1` (configuration not stated) had a Ki in data set [1] of 6200 nM.

With `CC(C)(C)NC(=O)Nc1nc(Cl)c(Cc2ccccc2)n(CC(=O)Nc2ccccc2C(=O)NS(=O)(=O)c2ccc(C(F)(F)F)cc2)c1=O`, in data set [1], the inhibition constant (Ki) was determined as 660 nM.

In data set [1], `CC(C)(C)NC(=O)Nc1nc(Cl)c(Cc2ccccc2)n(CC(=O)NC(CC2CCC2)C(=O)C(N)=O)c1=O` (configuration not stated) yielded a Ki of 7100 nM.

For `Cc1c(Cl)nc(NC(=O)NC(C)(C)C)c(=O)n1C(C(=O)Nc1ccccc1C(=O)NS(=O)(=O)c1ccc(C(F)(F)F)cc1)c1ccccc1` (racemic), the half-life at 1 µM in data set [2] stood at 54 min. In data set [3], the microsomal CLint at 1 µM worked out at 26 µL/min/mg. Moreover, the Papp A→B at 10 µM in data set [4] stood at 1.1 ×10⁻⁶ cm/s. In addition, in data set [5], the solubility at 1 h was 38 µM (≈ 27.3 µg/mL). Further, the inhibition constant Ki on NS3 protease [6] turned out to be 1260 nM; at NS3 protease [7] it was 930 nM; in data set [1] it was 390 nM.

With `COc1ccc2c(O[C@@H]3C[C@H]4C(=O)N[C@]5(C(=O)O)C[C@H]5/C=C\CCCCC[C@H](NC(=O)OC5CCCC5)C(=O)N4C3)cc(-c3csc(NC(C)C)n3)nc2c1` [CILUPREVIR], the Ki at NS3 protease [6] was 200 nM; at NS3 protease [7], 120 nM; in data set [1], 0.089 nM.

As for `CCC[C@H](NC(=O)[C@@H]1[C@H]2CCC[C@H]2CN1C(=O)[C@@H](NC(=O)[C@@H](NC(=O)c1cnccn1)C1CCCCC1)C(C)(C)C)C(=O)C(=O)NC1CC1` [TELAPREVIR], the values for the Ki (at NS3 protease [6]; at NS3 protease [7]; in data set [1]) were 3.9 nM, 6100 nM and 15 nM, respectively.

In general, Ki refers to the equilibrium dissociation constant of an inhibitor or competing ligand from its target. Lower therefore signals tighter binding. In general, half-life refers to the time in which the quantity being followed falls by half. Lower therefore signals rapid decline. The term Papp A→B denotes how fast a substance crosses the layer from the apical side. As usually defined, the solubility is how much of the substance goes into solution per volume. Higher therefore signals much dissolved substance.

Values taken from ChEMBL document CHEMBL3124833, “Achiral pyrazinone-based inhibitors of the hepatitis C virus NS3 protease and drug-resistant variants with elongated substituents directed toward the S2 pocket” (J Med Chem, 2014).
